This is an account of results in ChEMBL document CHEMBL5352425, “Discovery of the 4-aminopiperidine-based compound EM127 for the site-specific covalent inhibition of SMYD3” (Eur J Med Chem, 2022).

For series [1], the target named is T1, Histone-lysine N-methyltransferase SMYD3 (Homo sapiens) (UniProt Q9H7B4).
T1 sequence (whole entry): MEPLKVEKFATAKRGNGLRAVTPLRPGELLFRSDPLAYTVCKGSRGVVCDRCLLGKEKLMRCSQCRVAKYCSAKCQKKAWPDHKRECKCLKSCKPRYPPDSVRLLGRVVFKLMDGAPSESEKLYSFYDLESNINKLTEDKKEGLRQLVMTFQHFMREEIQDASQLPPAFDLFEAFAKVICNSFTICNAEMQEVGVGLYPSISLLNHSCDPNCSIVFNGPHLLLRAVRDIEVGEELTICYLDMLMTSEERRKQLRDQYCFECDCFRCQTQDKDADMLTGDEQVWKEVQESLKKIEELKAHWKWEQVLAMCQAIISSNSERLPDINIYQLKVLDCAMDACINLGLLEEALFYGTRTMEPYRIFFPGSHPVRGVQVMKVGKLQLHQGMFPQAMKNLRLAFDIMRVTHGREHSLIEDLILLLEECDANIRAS
Nature of the series: Binding affinity to full length recombinant SMYD3 (unknown origin) overexpressed in Escherichia coli Rosetta cells assessed as covalent adduct formation by SPR analysis. An outline of the steps:
(§1)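 SPR on Biacore X100 at 15 °C: SMYD3 amine-coupled on CM5 chips at 6500–10000 RU, immobilised in HBS-T pH 7.4. Analysis buffer Tris-HCl 50 mM, NaCl 150 mM, 2 mM DTT, 0.05% Tween-20, 2% DMSO, pH 8.0, with or without SAM at saturating concentration. Equilibrium responses solvent-corrected.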
On the technique in general: SPR reads the build-up and loss of mass on a sensor chip optically.

For series [2], the target named is T1, Histone-lysine N-methyltransferase SMYD3 (Homo sapiens). The series is described as follows: Inhibition of full length recombinant SMYD3 (unknown origin) at 50 uM measured for 1 hr by LC-ESI-MS analysis relative to control. The method, boiled down:
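SMYD3 preincubated 1 h at 23 °C with compound (SMYD3 5 μM, compound 50 μM, 2% DMSO), or at 5 μM compound for 1 or 24 h. Stopped with H2O/AcCN/FA, peptide methylation quantified by LC-ESI-MS. Duplicate.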

Series [3] concerns MDA-MB-231. The series is described as follows: Downregulation of CDK2 mRNA expression in human MDA-MB-231 cells at 0.5 uM by RT-qPCR analysis. Format: functional, cell-based. The method, boiled down: (§2)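 MDA-MB-231 or SMYD3-knockout (CRISPR/Cas9) MDA-MB-231 cells in DMEM/10% FBS treated 48 h with 0.5–50 μM compound, or 72 h with reference inhibitor at 10–50 μM; DMSO control. Total RNA extracted with TRI reagent, CDK2, c-MET, FN1 and N-CAD transcripts measured by RT-qPCR and quantified by the ddCT method.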

Series [4] deals with T2, Histone-lysine N-methyltransferase SMYD3 (Homo sapiens, UniProt Q9H7B4).
T2 sequence (Q9H7B4 whole entry): T1 sequence (whole entry)
The series is described as follows: Binding affinity to full length recombinant SMYD3 (unknown origin) overexpressed in Escherichia coli Rosetta cells assessed as dissociation constant by SPR analysis. An outline of the steps:
as §1

Series [5] has as its target T1, Histone-lysine N-methyltransferase SMYD3 (Homo sapiens). The series is described as follows: Binding affinity to full length recombinant SMYD3 (unknown origin) at Cys186 residue overexpressed in Escherichia coli Rosetta cells assessed as covalent adduct formation measured for 24 hrs by LC-MS analysis. The note with it: dose 1-100 µM. The method, boiled down: (§3)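 Recombinant SMYD3 expressed in E. coli Rosetta 2, final 10 μM, incubated at 23 °C in Tris 50 mM pH 8.0, 75 mM NaCl with compound at final 1, 10 or 100 μM, or equimolar 10 μM with sampling at 0–24 h. Samples DTT-denatured at 56 °C, iodoacetamide-alkylated, digested overnight with trypsin plus chymotrypsin at 30 °C, then analysed by LC-MS/MS on Q-ToF for adducted peptides. Triplicate.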

For series [6] the target is unchanged. The series is described as follows: Binding affinity to full length recombinant SMYD3 (unknown origin) at Cys186 residue overexpressed in Escherichia coli Rosetta cells assessed as covalent adduct formation at 1 to 100 uM measured for 24 hrs by LC-MS analysis relative to control. The note with it: dose 1-100 µM. An outline of the steps: as §3
For series [7] the target is unchanged. Nature of the series: Binding affinity to full length recombinant SMYD3 (unknown origin) at Cys186 residue overexpressed in Escherichia coli Rosetta cells assessed as covalent adduct formation at 1 to 100 uM by LC-MS analysis. The note with it: dose 1-100 µM, time <= 24.0 hrs, TDE = time-dependent effect. The method, boiled down: as §3
The target is the same in series [8]. The series is described as follows: Binding affinity to full length recombinant SMYD3 (unknown origin) at Cys186 residue overexpressed in Escherichia coli Rosetta cells assessed as covalent adduct formation at 1 to 100 uM measured after 1 hr by LC-MS analysis relative to control. The settings on record: dose 1-100 µM. An outline of the steps: as §3
Series [9] deals with T2, Histone-lysine N-methyltransferase SMYD3. Nature of the series: Inhibition of full length recombinant SMYD3 (unknown origin) measured at 24 hrs.
Series [10] has the same target. The series is described as follows: Binding affinity to full length recombinant SMYD3 (unknown origin) overexpressed in Escherichia coli Rosetta cells assessed as inhibition constant measured after 1 hr by LC-MS analysis.
Series [11] addresses T1, Histone-lysine N-methyltransferase SMYD3 (Homo sapiens). Nature of the series: Binding affinity to full length recombinant SMYD3 (unknown origin) overexpressed in Escherichia coli Rosetta cells assessed as inactivation constant measured after 1 hr by LC-MS analysis.
Series [12] shares this target. The series is described as follows: Binding affinity to full length recombinant SMYD3 (unknown origin) overexpressed in Escherichia coli Rosetta cells assessed as Kinact/Ki ratio measured after 1 hr by LC-MS analysis.
Series [13] is described as follows: Stability in human plasma measured at 6 hrs by LC-MS analysis. The series is classed as ADME, cell-free. An outline of the steps:
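Compound spiked to final 10 μM into healthy-volunteer human plasma and held at 37 °C with gentle agitation. At 0–360 min, proteins precipitated with ice-cold acetonitrile containing propranolol internal standard. Supernatant dried, reconstituted, analysed by LC-MS with SIM (m/z 312; IS 260). Analyte/IS peak-area ratio followed over time, relative to time 0.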

Series [14] deals with MDA-MB-231. Nature of the series: Downregulation of C-MET mRNA expression in human MDA-MB-231 cells at 0.5 uM by RT-qPCR analysis. Format: functional, cell-based. An outline of the steps:
as §2
(In general: In qPCR the cycle at which signal appears reflects the starting amount.)

Series [15] concerns MDA-MB-231. The series is described as follows: Effect on CDK2 mRNA expression in SMYD3 knockout human MDA-MB-231 cells at 0.5 to 5 uM measured for 48 to 72 hrs by RT-qPCR analysis. The note with it: dose 0.5-5 µM, time 48-72 hrs. The series is classed as functional, cell-based. An outline of the steps: as §2
Series [16] relates to MDA-MB-231. Nature of the series: Effect on c-MET mRNA expression in SMYD3 knockout human MDA-MB-231 cells at 0.5 to 5 uM measured for 48 to 72 hrs by RT-qPCR analysis. The series is classed as functional, cell-based. The settings on record: dose 0.5-5 µM, time 48-72 hrs. The method, boiled down:
as §2

For series [17], the system named is MDA-MB-231. The series is described as follows: Effect on FN1 mRNA expression in SMYD3 knockout human MDA-MB-231 cells at 0.5 to 5 uM measured for 48 to 72 hrs by RT-qPCR analysis. Format: functional, cell-based. The settings on record: dose 0.5-5 µM, time 48-72 hrs. The method, boiled down: as §2
In series [18] the test system is MDA-MB-231. The series is described as follows: Effect on N-cadherin mRNA expression in SMYD3 knockout human MDA-MB-231 cells at 0.5 to 5 uM measured for 48 to 72 hrs by RT-qPCR analysis. The series is classed as functional, cell-based. The note with it: dose 0.5-5 µM, time 48-72 hrs. An outline of the steps:
as §2

For series [19], the target named is T1, Histone-lysine N-methyltransferase SMYD3 (Homo sapiens). Nature of the series: Inhibition of SMYD3 in human HCT-116 cells assessed as decrease in ERK1/2 phosphorylation upto 5 uM by immunoblotting analysis. Format: cell-based. The note with it: time 48-72 hrs, TDE = time-dependent effect. An outline of the steps: (§4)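 HCT116 or MDA-MB-231 cells treated with compound, DMSO as control. Whole-cell lysates in Tris/EDTA/NaCl/1% Triton X-100 with protease and phosphatase inhibitors. 20 μg protein run on 7.5% SDS-PAGE and blotted to nitrocellulose, probed for phospho-ERK1/2 (Thr202/Tyr204), total ERK1/2 and cleaved PARP, with actin as loading control.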

For series [20] the target is unchanged. Nature of the series: Inhibition of SMYD3 in human HCT-116 cells assessed as decrease in ERK1/2 phosphorylation measured for 48 to 72 hrs by immunoblotting analysis. The series is classed as cell-based. The note with it: dose <= 5.0 µM, time 48-72 hrs. An outline of the steps:
as §4
A general note: A western blot detects proteins with antibodies after separation by electrophoresis.

The target is the same in series [21]. Nature of the series: Inhibition of SMYD3 in human MDA-MB-231 cells assessed as decrease in ERK1/2 phosphorylation upto 5 uM by immunoblotting analysis. The settings on record: time 48-72 hrs, TDE = time-dependent effect. The series is classed as cell-based. An outline of the steps:
as §4

For series [22] the target is unchanged. The series is described as follows: Inhibition of SMYD3 in human MDA-MB-231 cells assessed as decrease in ERK1/2 phosphorylation measured for 48 to 72 hrs by immunoblotting analysis. Format: cell-based. The note with it: dose <= 5.0 µM, time 48-72 hrs. An outline of the steps: as §4
The target is the same in series [23]. Nature of the series: Inhibition of SMYD3 in human MDA-MB-231 cells assessed as decrease in cleaved PARP level at 5 uM measured for 48 to 72 hrs by immunoblotting analysis. Format: cell-based. The note with it: time 48-72 hrs. An outline of the steps:
as §4

Series [24] shares this target. The series is described as follows: Inhibition of full length recombinant SMYD3 (unknown origin) at 5 uM measured at 24 hrs by LC-ESI-MS analysis relative to control.
Series [25] has the same target. Nature of the series: Inhibition of SMYD3 in human HCT-116 cells assessed as increase in cleaved PARP level at 5 uM measured for 48 to 72 hrs by immunoblotting analysis. The settings on record: time 48-72 hrs.

Calls of active or inactive are those of the source. The rule behind the calls is not given here.

As to `Cc1cc(C(=O)N2CCC(NC(=O)CCl)CC2)no1`, the outcome in series [1] was inactive. Further, in [2], the inhibition (in general, the drop in the measured response relative to a control, in per cent) is less than 5%.
As to `NC1CCN(C(=O)c2cc(C3CC3)on2)CC1`, the inhibition in series [2] amounted to 5%.
With `O=C(NC1CCN(C(=O)CCl)CC1)c1cc(C2CC2)on1`, the result (in the series on MDA-MB-231 [3]; in series [1]; in the series with MDA-MB-231 [14]) was Active. In series [4], the Kd (as a rule, the free concentration of one partner at which half of the binding sites on the other are occupied at equilibrium, for simple one-to-one binding) was determined as 13 µM. Also, the Activity result in series [5] was “Dose-Dependent Effect”; in series [6], 100%; in [7] it was “Tde”; in series [8], 50%. Moreover, the inhibition in series [2] was 92.1%; in series [19], “Tde”; in series [20], “Dose-Dependent Effect”; in series [21], “Tde”; in series [22] it was “Dose-Dependent Effect”; in series [24], 85.6%. In [9], the IC50 (as a rule, the point on the concentration scale where inhibition reaches its midpoint) was 0.37 µM. The Ki (in general, a measure of affinity in units of concentration, obtained from inhibition or displacement) in [10] is 6.11 µM. In addition, the Kinact in series [11] is 4.49 10^-4/s. Further, the Ratio in series [12] came to 73.5 M⁻¹ s⁻¹. Further, in series [13], the amount remaining (commonly the share of the starting amount still present when the sample was taken) at 6 h came to 76%. Also, the result in the series on MDA-MB-231 [15], with MDA-MB-231 [16], with MDA-MB-231 [17] and with MDA-MB-231 [18] was inactive. In addition, the inhibition entry in [23] and in series [25] was “Active” throughout.
